From ChEMBL document CHEMBL1649385, “Synthesis and in vitro anti-tumor activity of new oxadiazole thioglycosides” (Eur J Med Chem, 2011)
In brackets after ≈: the same amount, converted by molar mass.

Experiments:
[1] = system: MCF7; test: Cytotoxicity against human MCF7 cells after 48 hrs by SRB assay; type: functional, cell-based; settings: MCF7, 48 h
How it was run: (§1)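 SRB assay: cells seeded at 10⁴ cells/well and left 24 h to attach, then exposed to four concentrations of compound for 48 h at 37 °C, 5% CO₂. Cells fixed, washed and stained with sulforhodamine B; excess dye removed with acetic acid, bound dye taken up in Tris-EDTA and read on an ELISA reader. IC50 from surviving fraction versus concentration curves, relative to saline control.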

[2] = system: HepG2; test: Cytotoxicity against human HepG2 cells after 48 hrs by SRB assay; type: functional, cell-based; settings: HepG2, 48 h; how it was run: as §1
[3] = Acute toxicity in albino Wistar rat assessed as mortality at 50 mg/kg, po after 24 hrs; type: organism-based; set-up: dose 50 mg/kg, route oral; settings: in vivo, read-out: Activity
[4] = Acute toxicity in po dosed albino Wistar rat assessed as mortality after 24 hrs; type: organism-based; settings: in vivo
How it was run: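 Male Wistar albino rats (110–115 g) were acclimated for 7 days with pellet diet and water ad libitum. Compound in DMSO was given as a single oral gavage of 500 mg/kg body weight at a fixed 0.5 mL/rat, with eight rats per group. Controls received 0.5 mL DMSO. Mortality was recorded after 24 h.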

| Structure (SMILES) | IC50 [1] [µg/mL] | IC50 [2] [µg/mL] | mortality at 24 h [3] [%] | LD50 at 24 h [4] [mg/kg] |
| --- | --- | --- | --- | --- |
| CSCSc1nnc(-c2cn(-c3ccccc3)nc2CC(C)C)o1 | 2.67 (≈ 7.41 µM) | 4.62 (≈ 12.8 µM) | 25 | > 500 |
| CC(=O)OC[C@H]1O[C@@H](Sc2nnc(-c3cn(-c4ccccc4)nc3CC(C)C)o2)[C@H](OC(C)=O)[C@@H](OC(C)=O)[C@@H]1OC(C)=O | 7.1 (≈ 11.3 µM) | 13.9 (≈ 22 µM) | 25 | > 500 |
| CC(=O)OC[C@@H]1O[C@H](Sc2nnc(C)c(=O)n2/N=C\c2cn(-c3ccccc3)nc2CC(C)C)[C@@H](OC(C)=O)[C@H](OC(C)=O)[C@H]1OC(C)=O | 20.2 (≈ 29 µM) | 9.1 (≈ 13 µM) | – | – |
| CC(C)Cc1nn(-c2ccccc2)cc1-c1nnc(S)o1 | 17.9 (≈ 59.6 µM) | 43.6 (≈ 145 µM) | – | > 500 |
| CC/C(=C(\c1ccccc1)c1ccc(OCCN(C)C)cc1)c1ccccc1 [TAMOXIFEN] | 8.31 (≈ 22.4 µM) | – | – | – |
| O=c1[nH]cc(F)c(=O)[nH]1 [FLUOROURACIL] | – | 25 (≈ 192 µM) | – | – |
